Reference: ChEMBL document CHEMBL5712902, “Enhanced Anti-lymphoma Activity of CAR19-iNKT Cells Underpinned by Dual CD19 and CD1d Targeting” (Cancer Cell, 2018)
Active and inactive are the calls of the source. No cut-off for these calls is given here.

Key:
U-266 [1] = assay: Upregulation of CD1D mRNA expression in human U-266 cells at 10^-6 M upto 96 hrs by RT-PCR analysis; type: functional, cell-based; details: dose 1.0 10^-6M
Summary of the method: (§1)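 U266 cells were harvested in exponential growth and treated with 10^-6 M ATRA, 10^-6 M GSK343, or both, each diluted from a 1 mM 1000x PBS stock. Vehicle control was 0.01% DMSO. Incubation ran up to 96 hr, then CD1D mRNA was read by RT-PCR or CD1d protein by flow cytometry at set time points.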

U-266 [2] = assay: Upregulation of CD1D protein expression in human U-266 cells at 10^-6 M upto 96 hrs by flow cytometric analysis; type: functional, cell-based; details: dose 1.0 10^-6M; summary of the method: as §1
U-266 [3] = assay: Upregulation of CD1D mRNA expression in human U-266 cells at 10^-6 M upto 96 hrs in presence of GSK343 by RT-PCR analysis; type: functional, cell-based; details: dose 1.0 10^-6M; summary of the method: as §1
[4] = Cytotoxicity against human CLL cells assessed as reduction in cell viability at 10^-6 M after 48 to 96 hrs by tryphan blue assay; type: toxicity, cell-based; details: 1 µM, time 48-96 hrs, dose 1 10^-6M
U-266 [5] = assay: Upregulation of CD1D protein expression in human U-266 cells at 10^-6 M upto 96 hrs in presence of GSK343 by flow cytometric analysis; type: functional, cell-based; details: dose 1.0 10^-6M; summary of the method: as §1
CLL cell [6] = assay: Upregulation of CD1D protein expression in human CLL cells at 10^-6 M upto 96 hrs by flow cytometric analysis; type: functional, cell-based; details: dose 1.0 10^-6M
Summary of the method: (§2)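 Primary CLL cells were treated with 10^-6 M ATRA, freshly prepared in DMSO, protected from light and diluted to a 1 mM 1000x stock in PBS. Vehicle control was 0.01% DMSO. Cells were incubated for up to 96 hr, then CD1d was read by RT-PCR for mRNA or flow cytometry for surface protein at set time points.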

CLL cell [7] = assay: Upregulation of CD1D mRNA expression in human CLL cells at 10^-6 M upto 96 hrs by RT-PCR analysis; type: functional, cell-based; details: dose 1.0 10^-6M; summary of the method: as §2

CCCc1cc(C)[nH]c(=O)c1CNC(=O)c1cc(-c2ccnc(N3CCN(C)CC3)c2)cc2c1cnn2C(C)C
Activity (U-266 [1]): inactive
Activity (U-266 [2]): inactive

CC1=C(/C=C/C(C)=C/C=C/C(C)=C/C(=O)O)C(C)(C)CCC1 [TRETINOIN]
Activity (U-266 [3]): Active
Activity [4]: Non-Toxic
Activity (U-266 [5]): Active
Activity (CLL cell [6]): Active
Activity (CLL cell [7]): Active
